Test results from ChEMBL document CHEMBL2407083, “Design and synthesis of novel 4-(4-oxo-2-arylthiazolidin-3-yl)benzenesulfonamides as selective inhibitors of carbonic anhydrase IX over I and II with potential anticancer activity” (Eur J Med Chem, 2013).
In brackets after ≈: the same amount, converted by molar mass. Activity calls are given as the source filed them. No cut-off for these calls is given here.

Experiments:
[1] = test system: DU-145; assay: Cytotoxicity against human DU145 cells after 48 hrs by MTT assay; details: DU-145, 48 h
[2] = test system: COLO 205; assay: Cytotoxicity against human COLO205 cells after 48 hrs by MTT assay; details: COLO 205, 48 h
[3] = target: Carbonic anhydrase 9 (Homo sapiens, UniProt Q16790); assay: Inhibition of carbonic anhydrase 9 (unknown origin) preincubated for 15 mins by stopped flow CO2 hydration assay
[4] = test system: MDA-MB-231; assay: Cytotoxicity against human MDA-MB-231 cells after 48 hrs by MTT assay; details: MDA-MB-231, 48 h
[5] = test system: Mus musculus; assay: Toxicity in Swiss albino mouse DLA-induced solid tumor model assessed as increase in body weight at 50 mg/kg, po administered on days 3rd, 5th, 7th, 10th, 12th, and 14th of tumor inoculation measured on day 30 (reference value: 13.79%); format: organism-based; set-up: dose 50 mg/kg, route oral; details: in vivo
[6] = test system: Mus musculus; assay: Antitumor activity in Swiss albino mouse DLA-induced solid tumor model assessed as reduction in tumor volume at 50 mg/kg, po administered on days 3rd, 5th, 7th, 10th, 12th, and 14th of tumor inoculation measured on day 30; format: functional; set-up: scale not given: the % may be the effect or the level left
Summary of the method: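 Male Swiss albino mice (6-8 weeks, 29 ± 2 g) received DLA cells, 1 × 10⁶/mouse, subcutaneously into the right hind limb. Dosing by mouth in 0.25% CMC suspension. A vernier caliper gave tumor diameter every third day from day 3, and V = 4/3πr₁²×r₂. Percent inhibition is against vehicle control on day 30. Six mice per group.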

[7] = test system: COLO 205; assay: Induction of apoptosis in human COLO205 cells assessed as nuclear condensation at IC50 after 48 hrs using Hoechst 33258 staining by fluorescence microscopic analysis; format: functional, cell-based
Summary of the method: (§1)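 COLO-205 cells plated at 10⁵ cells/ml and grown to 70-80% confluency, then treated for 48 h. Fixed in 4% formaldehyde for 30 min at RT and stained with Hoechst 33258 for 15 min at RT. After three PBS washes, examined by inverted fluorescence microscopy (ex 340-380 nm, em 465 nm) against untreated control cells.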

[8] = test system: COLO 205; assay: Induction of apoptosis in human COLO205 cells assessed as chromatin condensation at IC50 after 48 hrs using acridine orange and ethidium bromide staining by fluorescence microscopic analysis; format: functional, cell-based
Summary of the method: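 COLO-205 cells seeded at 10⁵ cells/ml, grown 24 h, then treated for 48 h. Cells collected by trypsinization, centrifuged at 129 g for 5 min, and washed with PBS. Stained with a 1:1 acridine orange/ethidium bromide mix and examined by fluorescence microscopy against control cells.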

[9] = test system: COLO 205; assay: Induction of apoptosis in human COLO205 cells assessed as DNA fragmentation at IC50 after 48 hrs using Hoechst 33258 staining by fluorescence microscopic analysis; format: functional, cell-based; summary of the method: as §1

Row | Structure (SMILES) | IC50 [1] | IC50 [2] | Ki [3] | IC50 [4] | Activity [5] | Activity [6] | Activity [7] | Activity [8] | Activity [9]
1 | NS(=O)(=O)c1ccc(N2C(=O)CSC2c2ccccc2Br)cc1 (stereo not given) | 35 µg/mL (≈ 84.7 µM) | 27.5 µg/mL (≈ 66.5 µM) | 9.2 nM | 20.6 µg/mL (≈ 49.9 µM) |  |  |  |  | 
2 | NS(=O)(=O)c1ccc(N2C(=O)CSC2c2cccc(Br)c2)cc1 (stereo not given) | 30.1 µg/mL (≈ 72.9 µM) | 16.9 µg/mL (≈ 40.9 µM) | 19.4 nM | 12.4 µg/mL (≈ 30 µM) |  |  |  |  | 
3 | NS(=O)(=O)c1ccc(N2C(=O)CSC2c2ccc(Br)cc2)cc1 (stereo not given) | 35.1 µg/mL (≈ 84.9 µM) | 23.1 µg/mL (≈ 55.8 µM) | 13.5 nM | 17.5 µg/mL (≈ 42.3 µM) |  |  |  |  | 
4 | NS(=O)(=O)c1ccc(N2C(=O)CSC2c2ccccc2Cl)cc1 (stereo not given) | 33.3 µg/mL (≈ 90.2 µM) | 19.5 µg/mL (≈ 52.9 µM) | 7.7 nM | 13.6 µg/mL (≈ 36.8 µM) |  |  |  |  | 
5 | NS(=O)(=O)c1ccc(N2C(=O)CSC2c2ccccc2F)cc1 (stereo not given) | 38.6 µg/mL (≈ 110 µM) | 34.7 µg/mL (≈ 98.4 µM) | 44.4 nM | 25.9 µg/mL (≈ 73.4 µM) |  |  |  |  | 
6 | NS(=O)(=O)c1ccc(N2C(=O)CSC2c2ccccc2)cc1 (stereo not given) | 39.2 µg/mL (≈ 117 µM) | 30.6 µg/mL (≈ 91.5 µM) | 21.2 nM | 23.9 µg/mL (≈ 71.4 µM) |  |  |  |  | 
7 | NS(=O)(=O)c1ccc(N2C(=O)CSC2c2ccc(F)cc2)cc1 (stereo not given) | 37.1 µg/mL (≈ 105 µM) | 31.4 µg/mL (≈ 89 µM) | 37.4 nM | 22.7 µg/mL (≈ 64.4 µM) |  |  |  |  | 
8 | NS(=O)(=O)c1ccc(N2C(=O)CSC2c2cccc(F)c2)cc1 (stereo not given) | 39.1 µg/mL (≈ 111 µM) | 29.8 µg/mL (≈ 84.7 µM) | 53.1 nM | 21.4 µg/mL (≈ 60.6 µM) |  |  |  |  | 
9 | NS(=O)(=O)c1ccc(N2C(=O)CSC2c2cccc(Cl)c2)cc1 (stereo not given) | 23.9 µg/mL (≈ 64.9 µM) | 5.03 µg/mL (≈ 13.6 µM) | 2.2 nM | 5.81 µg/mL (≈ 15.8 µM) | 4.09% | 64.83% | Active | Active | Active
10 | NS(=O)(=O)c1ccc(N2C(=O)CSC2c2ccc(Cl)cc2)cc1 (stereo not given) | 29.3 µg/mL (≈ 79.4 µM) | 15.4 µg/mL (≈ 41.7 µM) | 4.7 nM | 7.16 µg/mL (≈ 19.4 µM) |  |  |  |  | 
